High-throughput results deposited in PubChem BioAssay by The Scripps Research Institute Molecular Screening Center.
TAAR1 antag – human TAAR1 antagonists, primary screen, Fluo-8 calcium fluorescence, CHO RD-HGA16 cells. Trace amine-associated receptor 1 (Homo sapiens), Q96RJ0. antagonist. inhibition, % at 3 µM. actives 1.5% (n = 360,000). AID 624466, 2012;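 active means inhibition above a per-plate cutoff, the mean inhibition of test compounds on that plate plus 3 SD, cut at about 49% in these data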;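 further: 0% = DMSO plus EC80 beta-PEA response and 100% = DMSO alone without agonist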
Target sequence (Q96RJ0 whole entry, looked up): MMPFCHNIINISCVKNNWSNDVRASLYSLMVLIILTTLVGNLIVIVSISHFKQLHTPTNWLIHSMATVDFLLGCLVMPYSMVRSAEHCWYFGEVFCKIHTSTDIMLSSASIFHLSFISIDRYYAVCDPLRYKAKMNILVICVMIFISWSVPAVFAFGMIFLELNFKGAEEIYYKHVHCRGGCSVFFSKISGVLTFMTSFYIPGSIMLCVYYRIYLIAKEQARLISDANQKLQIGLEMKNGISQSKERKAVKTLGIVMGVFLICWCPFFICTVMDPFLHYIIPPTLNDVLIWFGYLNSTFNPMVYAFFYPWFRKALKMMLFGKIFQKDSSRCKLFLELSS
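Material: RD-HGA16 CHO cells with stable hTAAR1 and Gα16; Dosing: single nominal final test compound concentration of 3 µM; Schedule: seeding 17-24 h prior, 75-min 37 °C, 30-min RT dye loading; Detection: kinetic Fluo-8 calcium fluorescence measurement; Measure: % inhibition from peak post-agonist over basal fluorescence ratio; Benchmarks: vehicle and agonist controls.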
OXTR ag – human OXTR agonists, primary screen, fluorescence, CHO-OTR cells, Fluo-8 calcium; actives 0.32% (n = 320,000); Oxytocin receptor (Homo sapiens), P30559; activation, % at 3 µM; Fluo-8 calcium fluorescence; normalized: DMSO 0%, oxytocin 100%;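 active means activation above the mean of all tested compounds plus 3 SD, cutoff set per screening run, cut at about 20% in these data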;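 further: peak over basal fluorescence ratio from a 100 s FLIPR kinetic read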
Target sequence (P30559 whole entry, looked up): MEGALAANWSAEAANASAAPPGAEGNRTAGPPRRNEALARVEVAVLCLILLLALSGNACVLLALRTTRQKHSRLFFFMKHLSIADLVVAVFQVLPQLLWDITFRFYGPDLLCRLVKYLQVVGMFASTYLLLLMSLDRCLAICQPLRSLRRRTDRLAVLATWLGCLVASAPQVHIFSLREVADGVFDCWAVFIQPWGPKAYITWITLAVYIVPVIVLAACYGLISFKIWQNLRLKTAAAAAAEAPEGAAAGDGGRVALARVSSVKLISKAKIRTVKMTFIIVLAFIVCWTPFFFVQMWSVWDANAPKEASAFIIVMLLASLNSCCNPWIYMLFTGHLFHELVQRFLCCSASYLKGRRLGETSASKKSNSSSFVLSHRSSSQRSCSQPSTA
TAAR1 agonist – human TAAR1 agonists, primary screen, Fluo-8 calcium fluorescence, CHO RD-HGA16 cells | vehicle wells 0%, saturating PEA agonist 100% | activation, % at 3 µM | actives 0.99% (n = 360,000) | AID 624467, 2012;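 active means activation above the mean activation of all test compounds in the run plus 3 SD, cut at about 38% in these data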
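test system = CHO RD-HGA16 cells carrying human TAAR1 plus Gα16 | schedule = 17-24 h seeding, 75 min 37 °C dye, 30 min RT | compound dosing = 3 µM single concentration | control set = DMSO and PEA EC100 | replicates = n 1 | signal = Fluo-8 fluorescence, 5 s baseline then 140 s kinetic read | measure = percent activation vs PEA EC100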
V1R ag counter – agonists of human V1a receptor, primary screen, counter-screen for OXTR agonist project, fluorescence, CHO-V1R cells; Vasopressin V1a receptor (Homo sapiens), P37288; Fluo-8 calcium fluorescence, agonist mode; 0% DMSO, 100% 3 nM vasopressin; activation, % at 3 µM; actives 0.25% (n = 320,000); AID 2797, 2010;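 active means activation above the mean activation of all tested compounds plus 3 SD, per screening run, cut at about 20% in these data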;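 further: signal is peak over basal fluorescence ratio across a 100 second FLIPR read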
OXTR potentiate – human OXTR potentiators, primary screen, fluorescence, CHO-OTR cells, Fluo-8 calcium | Fluo-8 calcium fluorescence, potentiator mode; 0% = oxytocin EC15, 100% = EC100 | activation, % at 3 µM | Oxytocin receptor (Homo sapiens), P30559 | actives 0.061% (n = 320,000);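 active means activation above that plate's cutoff, the mean activation of tested compounds plus 3 SD, cut at about 6.6% in these data, passing the limit was not always enough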;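 further: 100% uses oxytocin at 75 nM as the full agonist control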
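Material: human OTR in CHO cells. Compound: 3.0 µM, one dose. Timing: compound 6 min at room temperature before oxytocin, 100 s read. Evaluation: % activation of max/min ratio relative to oxytocin controls. Replication: single well per compound, singlicate. Signal: Fluo-8 calcium dye fluorescence.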
TAAR1 nonsel count – nonselective antagonists in TAAR1 counter-screen cells, counter-screen for hTAAR1 antagonist project, cell-based, fluorescence, calcium; inhibition, % at 3 µM; shares compounds with TAAR1 antag; counterscreen cell line, antagonist mode; actives 77% (n = 2,400); AID 651780, 2012; in the data active means inhibition above about 22%;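 further: CHO-Ga16 host cells stimulated with ATP at an EC80 level; 0% = agonist EC80 plus vehicle and 100% = vehicle without agonist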
TAAR1 antag conf – human TAAR1 antagonists, retest of hits, confirmation, cell-based, fluorescence; shares compounds with TAAR1 antag; TAAR1-expressing cells, fluorescence antagonist read-out; inhibition, % at 3 µM; actives 40% (n = 2,400); AID 651785, 2012; in the data active means inhibition above about 49%;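 further: CHO-Ga16 host cells challenged with agonist PEA near its EC80; 0% = agonist at EC80 plus vehicle and 100% = vehicle with no agonist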
Ga16 ag counter-1 – calcium activation in Ga16-expressing cells, counter-screen for TAAR1 antagonist project, cell-based, fluorescence; agonist counterscreen; AID 651953, 2012; shares compounds with TAAR1 antag; actives 18% (n = 2,400); activation, % at 3 µM; in the data active means activation above about 12%;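 further: 0% = vehicle wells and 100% = saturating stimulus response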
TAAR1 ag counter – TAAR1 activation by candidate antagonists – cell-based, fluorescence, counter-screen for TAAR1 antagonist project; shares compounds with TAAR1 antag; hTAAR1 cell line, agonist mode; activation, % at 3 µM; actives 2% (n = 2,400); AID 651955, 2012; in the data active means activation above about 37%;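 further: CHO cells stably expressing TAAR1 with calcium dye readout; 0% = DMSO vehicle and 100% = full agonist response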
TAAR1 ag conf – human TAAR1 agonists, retest of hits, confirmation, Fluo-8 calcium fluorescence, CHO RD-HGA16 cells. shares compounds with TAAR1 agonist. scaled: DMSO 0%, maximal phenethylamine 100%. activation, % at 3 µM. actives 82% (n = 2,400). AID 651783, 2012;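 active means activation above a cutoff set at the run's mean compound activation plus 3 SD, cut at about 39% in these data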
Ga16 ag counter-2 – nonselective calcium mobilization agonists, CHO-Ga16 cells, counter-screen for hTAAR1 agonist project, cell-based, fluorescence, CHO-Ga16 parental line | shares compounds with TAAR1 agonist | Fluo-8 calcium fluorescence; normalized to maximal ATP response, DMSO zero | activation, % at 3 µM | actives 50% (n = 2,400) | AID 651787, 2012;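 active means activation above the run cutoff, the mean activation over all tested wells plus 3 SD, cut at about 12% in these data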;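 further: 0% = DMSO wells and 100% = maximal ATP response on the peak over basal ratio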
TAAR1 desens – TAAR1 desensitization by agonist hits, confirmation, counter-screen for TAAR1 agonist project, cell-based, fluorescence, tachyphylaxis; shares compounds with TAAR1 agonist; CHO RD-HGA16 hTAAR1, Fluo-8 calcium, beta-PEA response inhibition; inhibition, % at 3 µM; actives 46% (n = 2,400);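 active means inhibition above the run cutoff, the mean inhibition of all test compounds plus 3 SD, cut at about 49% in these data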;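 further: beta-PEA stimulus applied at its EC80; loss of beta-PEA calcium signal after compound pretreatment read as receptor desensitization; 0% = DMSO with beta-PEA at EC80 and 100% = DMSO alone without agonist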
Ga16 antag count – inhibition of ATP-evoked calcium response in CHO-Ga16 cells, counter-screen for TAAR1 agonist project, cell-based, fluorescence. shares compounds with TAAR1 agonist. CHO-Ga16 ATP-induced calcium, Fluo-8 fluorescence. inhibition, % at 3 µM. actives 39% (n = 2,400);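 active means inhibition above the plate's mean compound inhibition plus 3 SD, computed per plate, cut at about 22% in these data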;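 further: 0% = EC80 ATP with DMSO and 100% = DMSO wells without ATP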
* = called active by the depositor; / = no result given. Hits are enriched below; roughly 2.3% of the tested compounds scored in any of these assays.

SMILES	TAAR1 antag	OXTR ag	TAAR1 agonist	V1R ag counter	OXTR potentiate	TAAR1 nonsel count	TAAR1 antag conf	Ga16 ag counter-1	TAAR1 ag counter	others
COP(=O)(OC)OC=C(Cl)Cl	10	/	1	/	/	/	/	/	/
CN1C(=O)NC(=O)C(C)(C2=CCCCC2)C1=O (configuration not stated)	2	-1	0	1	-1	/	/	/	/
CC(C)C[C@@H]1NC(=O)[C@H](Cc2ccccc2)N(C)C(=O)[C@H](C)NC(=O)c2ccccc2NC(=O)[C@H](Cc2ccc(O)cc2)N(C)C1=O	70*	3	10	3	-3	32*	52*	8	8
COc1ccc(-n2nnnc2C(c2cccs2)N2CCC(n3c(=O)[nH]c4ccccc43)CC2)cc1 (configuration not stated)	71*	/	12	/	/	18	46	8	26
O=c1[nH]c2ccccc2n1C1CCN(C(c2cccs2)c2nnnn2-c2ccc3c(c2)OCCO3)CC1 (configuration not stated)	59*	/	23	/	/	16	42	9	28
C=CC[C@@H](CC/C=C/C=C/CC/C=C\[C@@H]1CSC([C@@H]2C[C@@H]2C)=N1)OC	/	0	/	0	-3	/	/	/	/
Oc1cc(Cl)ccc1Oc1ccc(Cl)cc1Cl	50*	-3	-2	0	-9	/	/	/	/
CC(=O)OC1C(=O)OCC23CCC4(C)OC4C2OC2CC(OC(=O)C=CC=CC(=O)OCCC1C)C3(C)C21CO1 (configuration not stated)	65*	/	12	/	/	/	/	/	/
CN1CCN(c2ccc([N+](=O)[O-])c(N)c2)CC1	7	0	3	2	-5	/	/	/	/
C=CP(=O)(O)c1ccccc1	-9	1	5	1	0	/	/	/	/
CCC1C(c2cc(OC)c(OC)c(OC)c2)c2cc3c(cc2OC1N1CCCC1)OCO3 (configuration not stated)	-13	/	12	/	/	/	/	/	/
CCCCNC(C)Cc1ccccc1 (configuration not stated)	2	1	1	1	-9	/	/	/	/
COc1ccc(-n2nnnc2C(C2CC2)N2CCC(n3c(=O)[nH]c4ccccc43)CC2)cc1 (configuration not stated)	72*	/	32	/	/	19	51*	11	18
CCC(c1nnnn1Cc1ccccc1)N1CCC(n2c(=O)[nH]c3ccccc32)CC1 (configuration not stated)	72*	/	24	/	/	35*	56*	11	14
O=P(Oc1ccccc1)(Oc1ccccc1)C(O)c1ccccc1 (configuration not stated)	0	0	11	0	-2	/	/	/	/
O=C1NC(=O)N(CCc2ccc(F)cc2)C(=O)/C1=C/c1ccco1	-30	3	12	2	-26	/	/	/	/
Cc1ccc(/C=C2/C(=O)NC(=O)N(CCc3ccc(F)cc3)C2=O)o1	28	1	39*	3	-8	/	/	/	/
COc1cccc(NP(=O)(Oc2ccccc2)Oc2ccccc2)c1	72*	-1	6	3	-10	27*	49*	8	7
Cc1ccc(S(=O)(=O)NP(=O)(Oc2ccccc2)Oc2ccccc2)cc1	-12	1	7	-1	5	/	/	/	/
CCN(CC)c1ccc(/C=C2\C(=O)NC(=S)N(C)C2=O)o1	-5	22*	18	23*	-4	/	/	/	/
Cc1cccc(N2C(=O)NC(=O)/C(=C\c3cnc(-c4ccccc4)nc3)C2=O)c1	-2	-1	3	-1	-5	/	/	/	/
C#C[C@]1(O)CCC2C3C(=O)C=C4C=CCC[C@]4(C)C3CC[C@@]21C (some centres not stated)	49*	/	14	/	/	/	/	/	/
c1ccc2c(c1)CC1CNCc3cccc(c31)S2 (configuration not stated)	6	16	73*	8	-9	/	/	/	/	TAAR1 ag conf=93*;Ga16 ag counter-2=5;TAAR1 desens=79*;Ga16 antag count=-3
CCOC(=O)C1CCCN(c2ccc([N+](=O)[O-])c3nonc23)C1 (configuration not stated)	71*	/	225*	/	/	/	/	/	/
Clc1ccccc1C1=NCc2nncn2-c2sc(Br)cc21	-7	0	0	0	-6	/	/	/	/
